The test system of assay [1] is Human immunodeficiency virus 1. Kind of assay: Reduction of viral load in the cell supernatant. It is filed as functional, organism-based.
Assay [2] relates to Human immunodeficiency virus 1. The experiment in a line: Cytotoxicity (C) and percentage of dead cells at 100 uM concentration. In kind it is functional. The gist of the method: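 CEM lymphocytes (RPMI-1640, 10% FCS) plated in triplicate and infected with cell-free HIV-1 NL4-3; virus removed after 2 h, drug at 100 µM added in DMSO in fresh medium for 72 h. Viability by MTT (7.5 mg/mL stock), 4 h at […], formazan dissolved in SDS/HCl, absorbance at 570 nm; value given as percentage of dead cells.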

The subject of assay [3] is Human immunodeficiency virus 1. The experiment in a line: Ex vivo activity against residual viruses (% of nontreated infected cells) in cell supernatant at 100 uM concentration. In kind it is functional.
Assay [4] deals with Human immunodeficiency virus 1. The experiment in a line: Inhibitory concentration against HIV-1 required for 50% reduction of viral load in the cell supernatant; Not reached. It is filed as functional, organism-based.

As usually defined, the IC50 is the concentration at which inhibition is half-maximal.

For the compound `O=C(O)c1ccc2ccc(/C=C/c3ccc(O)cc3)nc2c1O`, the half-maximal inhibitory concentration (IC50) in assay [1] was 95 µM. The compound further had a Cytotoxicity in assay [2] of 50%. This compound also had an RV in assay [3] of 26%.

In turn, `O=C(O)c1ccc2ccc(/C=C/c3ccc4c(c3)OCO4)nc2c1O` gave an IC50 in assay [1] of 10 µM. The Cytotoxicity in assay [2] is recorded as 40%. The RV in assay [3] is recorded as 4%.

`COc1ccc(/C=C/c2ccc3ccc(C(=O)O)c(O)c3n2)cc1O` yielded a half-inhibitory concentration (IC50) in assay [1] of 54 µM. In assay [2], this compound yielded a Cytotoxicity of 57%. The RV in assay [3] was 0%.

As for `O=C(O)c1ccc2ccc(/C=C/c3cc(O)c(O)c(O)c3)nc2c1O`, in assay [2], the Cytotoxicity was determined as 90%. The compound further showed an RV in assay [3] of 0%.

As to `O=C(O)c1ccc2ccc(/C=C/c3cccnc3)nc2c1O`, in assay [2], the Cytotoxicity came out at 74%. The NR result in assay [4] was “Not reached”. The same compound came in with an RV in assay [3] of 74%.

Regarding `O=C(O)c1ccc2ccc(/C=C/c3cc(O)cc(/C=C/c4ccc5ccc(C(=O)O)c(O)c5n4)c3)nc2c1O`, the Cytotoxicity in assay [2] is reported as 0%. Besides, the NR result in assay [4] is reported as “Not reached”. In addition, the RV in assay [3] is on record as 100%.

In assay [1], `COc1cc(/C=C/c2ccc3ccc(C(=O)O)cc3n2)ccc1O` came in with an IC50 of 20 µM. The compound further gave a Cytotoxicity in assay [2] of 30%. In assay [3], this compound returned an RV of 17%.

In assay [1], `Nc1ccc(/C=C/c2ccc3ccc(C(=O)O)c(O)c3n2)cc1` gave a 50% inhibitory concentration (IC50) of 50 µM. Besides, the Cytotoxicity in assay [2] amounted to 40%. Further, the RV in assay [3] worked out at 8%.

With `O=C(O)c1ccc2ccc(/C=C/c3ccc(F)c(F)c3)nc2c1O`, the half-maximal inhibitory concentration (IC50) in assay [1] is 30 µM. This compound also registered a Cytotoxicity in assay [2] of 91%. In assay [3], the RV stood at 2%.

Compound `COc1cc(/C=C/c2ccc3ccc(C(=O)O)c(O)c3n2)ccc1O` had an IC50 in assay [1] of 3 µM. In assay [2], this compound returned a Cytotoxicity of 48%. Further, in assay [3], the RV is reported as 12%.

`O=C(O)c1ccc2ccc(/C=C/c3ccc(O)c(O)c3)nc2c1O` showed an IC50 in assay [1] of 1.3 µM. The same compound yielded a Cytotoxicity in assay [2] of 70%. Besides, the RV in assay [3] is listed as 0%.

Turning to `O=C(O)c1ccc2nc(/C=C/c3ccc(O)c(O)c3)ccc2c1`, the IC50 in assay [1] stood at 20 µM. In assay [2], this compound displayed a Cytotoxicity of 0%. Besides, the RV in assay [3] was 4%.

In assay [1], `O=C(O)c1cc(C(=O)O)c2ccc(/C=C/c3ccc(O)c(O)c3)nc2c1` gave an IC50 of 15 µM. The compound also gave a Cytotoxicity in assay [2] of 0%. The compound also displayed an RV in assay [3] of 5%.

Turning to `CC(=O)Nc1ccc(/C=C/c2ccc3ccc(C(=O)O)c(O)c3n2)cc1`, in assay [2], the Cytotoxicity came to 88%. Also, the RV in assay [3] was determined as 0%.

`O=C(O)c1ccc2ccc(/C=C/c3cc(Br)c(O)c(Br)c3)nc2c1O` showed an IC50 in assay [1] of 30 µM. The Cytotoxicity in assay [2] was determined as 8%. The RV in assay [3] worked out at 13%.

Regarding `O=C(O)c1ccc2ccc(/C=C/c3ccsc3)nc2c1O`, the Cytotoxicity in assay [2] is listed as 68%. The compound further showed an RV in assay [3] of 0%.

In the case of `Oc1ccc(/C=C/c2ccc3cccc(O)c3n2)cc1O`, the Cytotoxicity in assay [2] is 78%. In assay [3], this compound registered an RV of 1%.

Turning to `O=C(O)c1ccc2ccc(/C=C/c3ccc([N+](=O)[O-])cc3)nc2c1O`, in assay [2], the Cytotoxicity was 74%. The same compound showed an RV in assay [3] of 6%.

`COc1cc(/C=C/c2ccc3ccc(C(=O)O)c(O)c3n2)cc(O)c1O`: the midpoint of inhibition in assay [1], the IC50, lay at 12 µM. For the same compound, the Cytotoxicity in assay [2] was 14%. Also, in assay [3], the RV is reported as 6%.

Compound `O=C(O)c1cccc2nc(/C=C/c3ccc(O)c(O)c3)ccc12` had an IC50 in assay [1] of 50 µM. In assay [2], this compound came in with a Cytotoxicity of 0%. Moreover, in assay [3], the RV is reported as 5%.

As to `COc1cc(/C=C/c2ccc3ccc(C(=O)O)c(O)c3n2)cc(OC)c1O`, half-maximal inhibition in assay [1] (IC50) was put at 9 µM. In assay [2], this compound registered a Cytotoxicity of 17%. In addition, the RV in assay [3] came to 0%.

The compound `O=C(O)c1cccc2ccc(/C=C/c3ccc(O)c(O)c3)nc12` showed a 50% inhibitory concentration (IC50) in assay [1] of 12 µM. For the same compound, the Cytotoxicity in assay [2] amounted to 0%. In assay [3], this compound gave an RV of 0%.

Take `O=C(O)c1cc(/C=C/c2ccc3ccc(C(=O)O)c(O)c3n2)ccc1O`: the IC50 in assay [1] amounted to 80 µM. The Cytotoxicity in assay [2] was 0%. The RV in assay [3] amounted to 24%.

Consider `O=C(O)c1ccc2ccc(/C=C/c3ccc(CO)cc3)nc2c1O`, for which the half-inhibitory concentration (IC50) in assay [1] was found to be 110 µM. In addition, in assay [2], the Cytotoxicity amounted to 17%. The compound also displayed an RV in assay [3] of 55%.

For the compound `O=C(O)c1ccc2ccc(/C=C/c3ccco3)nc2c1O`, in assay [2], the Cytotoxicity is 0%. Besides, in assay [4], the NR entry was “Not reached”. In addition, the RV in assay [3] is 70%.

`O=C(O)c1ccc2ccc(/C=C/c3cc(O)c(O)c(I)c3)nc2c1O` returned an IC50 in assay [1] of 6.8 µM. This compound showed a Cytotoxicity in assay [2] of 42%. In assay [3], the RV was determined as 3%.

Take `O=C(O)c1ccc2ccc(/C=C/c3ccccc3)nc2c1O`: the Cytotoxicity in assay [2] is 100%. Besides, in assay [3], the RV is listed as 0%.

In the case of `O=C(O)c1ccc2ccc(/C=C/c3ccc(O)cc3O)nc2c1O`, in assay [1], the IC50 is 80 µM. In assay [2], this compound gave a Cytotoxicity of 26%. Moreover, the RV in assay [3] came to 42%.

For `O=C(O)c1ccc2ccc(/C=C/c3cc(O)cc(O)c3)nc2c1O`, the Cytotoxicity in assay [2] came to 17%. In assay [4], the NR entry is recorded as “Not reached”. The RV in assay [3] came to 55%.
